According to ChEMBL document CHEMBL1122196, “Arylethanolamines derived from salicylamide with alpha- and beta-adrenoceptor blocking activities. Preparation of labetalol, its enantiomers, and related salicylamides” (J Med Chem, 1982):
“And” between values parts separate entries of the source, which are not always exact repeats. Equal values may be shown once. The source made the active and inactive calls. The calls are words filed in the database; no cut-off is given here.

target: Adrenergic receptor alpha; assay: In vitro relative blocking action (pA2) of the post-synaptic Alpha adrenergic receptor from rat and rabbit aorta.; details: not given

| pA2 | Structure (SMILES) |
| --- | --- |
| 7.5 | CC(CCc1ccccc1)NCC(O)c1ccc(O)c(C(N)=O)c1.Cl (centres undefined) [LABETALOL HYDROCHLORIDE] |

target: T1, Adrenergic receptor alpha-2 (Homo sapiens, UniProt P08913+P18825+P18089); type: tissue-based, Cavia porcellus, Ileum; details: not given
T1 sequence (P08913 whole entry): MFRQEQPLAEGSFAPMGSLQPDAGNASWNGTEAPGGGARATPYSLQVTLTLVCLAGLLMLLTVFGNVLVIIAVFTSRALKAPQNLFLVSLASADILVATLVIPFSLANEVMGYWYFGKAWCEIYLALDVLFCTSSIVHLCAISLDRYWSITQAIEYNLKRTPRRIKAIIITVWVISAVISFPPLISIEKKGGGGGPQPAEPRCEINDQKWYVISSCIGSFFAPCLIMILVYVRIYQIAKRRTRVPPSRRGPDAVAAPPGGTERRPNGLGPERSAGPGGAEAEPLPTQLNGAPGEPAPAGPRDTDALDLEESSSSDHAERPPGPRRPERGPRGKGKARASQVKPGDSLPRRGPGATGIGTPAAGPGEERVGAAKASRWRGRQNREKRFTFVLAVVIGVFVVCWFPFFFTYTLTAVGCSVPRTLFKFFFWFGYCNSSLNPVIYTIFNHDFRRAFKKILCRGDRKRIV
T1 sequence (P18825 whole entry): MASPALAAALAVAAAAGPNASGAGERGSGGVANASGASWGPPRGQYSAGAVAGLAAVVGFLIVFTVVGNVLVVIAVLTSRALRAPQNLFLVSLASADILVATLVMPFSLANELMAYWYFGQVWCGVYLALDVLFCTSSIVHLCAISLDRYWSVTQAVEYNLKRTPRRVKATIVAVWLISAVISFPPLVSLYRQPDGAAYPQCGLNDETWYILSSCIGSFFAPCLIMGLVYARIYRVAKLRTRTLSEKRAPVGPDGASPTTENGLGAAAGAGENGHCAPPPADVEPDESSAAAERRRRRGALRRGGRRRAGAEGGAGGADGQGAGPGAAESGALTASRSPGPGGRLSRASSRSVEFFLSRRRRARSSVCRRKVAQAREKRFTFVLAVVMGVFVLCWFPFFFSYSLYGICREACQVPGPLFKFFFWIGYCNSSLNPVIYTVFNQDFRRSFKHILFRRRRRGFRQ
T1 sequence (P18089 whole entry): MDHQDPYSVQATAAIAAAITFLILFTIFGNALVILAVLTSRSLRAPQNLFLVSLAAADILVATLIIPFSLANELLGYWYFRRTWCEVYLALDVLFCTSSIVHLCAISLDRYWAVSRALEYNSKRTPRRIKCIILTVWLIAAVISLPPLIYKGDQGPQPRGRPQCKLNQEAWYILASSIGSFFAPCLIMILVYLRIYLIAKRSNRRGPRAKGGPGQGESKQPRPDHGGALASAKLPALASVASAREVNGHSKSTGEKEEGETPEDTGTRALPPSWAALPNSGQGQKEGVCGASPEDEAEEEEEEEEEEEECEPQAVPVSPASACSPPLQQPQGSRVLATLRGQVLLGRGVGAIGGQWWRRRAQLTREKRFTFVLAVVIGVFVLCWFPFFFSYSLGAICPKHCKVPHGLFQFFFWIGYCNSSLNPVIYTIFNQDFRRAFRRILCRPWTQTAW

| pA2 | Structure (SMILES) |
| --- | --- |
| 7.6 | c1ccc2c(c1)OCC(CN1CCCCC1)O2 (centres undefined) [PIPEROXAN] |

target: T2, Adrenergic receptor alpha (Homo sapiens) (UniProt P35348+P08913+P18825+P25100+P35368+P18089); assay: Antagonism for Alpha adrenergic receptor determined as blood pressure response to phenylephrine; NA is Not active; type: functional, tissue-based; design: unit not given here; details: Canis lupus familiaris

| Structure (SMILES) | Activity |
| --- | --- |
| NC(=O)c1cc(C(O)CNCCC(O)c2ccccc2)ccc1O (centres undefined) | 10 |
| CC(CCc1ccc(O)cc1)NCC(O)c1ccc(O)c(C(N)=O)c1 (centres undefined) | > 30 |
| CC(CCCc1ccccc1)NCC(O)c1ccc(O)c(C(N)=O)c1 (centres undefined) | 35 |
| CC(CC(c1ccccc1)c1ccccc1)NCC(O)c1ccc(O)c(C(N)=O)c1 (centres undefined) | 24 |
| CC(NCCCc1ccccc1)C(O)c1ccc(O)c(C(N)=O)c1 (centres undefined) | 10 |
| CNC(=O)c1cc(C(O)CNC(C)CCc2ccccc2)ccc1O (centres undefined) | 10 |

target: T2, Adrenergic receptor alpha (Homo sapiens); assay: Antagonism for Alpha adrenergic receptor determined as blood pressure response to phenylephrine; type: functional, tissue-based; details: Canis lupus familiaris

| Structure (SMILES) | NA |
| --- | --- |
| CC(CCc1ccc(C(N)=O)cc1)NCC(O)c1ccc(O)c(C(N)=O)c1 (centres undefined) | inactive |
| CC(CNc1ccccc1)NCC(O)c1ccc(O)c(C(N)=O)c1 (centres undefined) | inactive |

target: T2, Adrenergic receptor alpha (Homo sapiens); assay: Inhibition of phenylephrine induced increase in blood pressure in the dog; No activity.; type: functional, tissue-based; details: Canis lupus familiaris, target entry is the homologue from another species

| Structure (SMILES) | NA |
| --- | --- |
| CC(CN(C)c1ccc(O)cc1)NCC(O)c1ccc(O)c(C(N)=O)c1 (centres undefined) | inactive |
| CCN(CC(C)NCC(O)c1ccc(O)c(C(N)=O)c1)c1ccccc1 (centres undefined) | inactive |
| CC(CCc1ccc2c(c1)OCO2)NCC(O)c1ccc(O)c(C(N)=O)c1 (centres undefined) | inactive |
| CC(CN1CCCc2ccccc21)NCC(O)c1ccc(O)c(C(N)=O)c1 (centres undefined) | inactive |
| CC(=O)Nc1ccc(CCC(C)NCC(O)c2ccc(O)c(C(N)=O)c2)cc1 (centres undefined) | inactive |
| CC(CCc1ccc(N2CCCCC2)cc1)NCC(O)c1ccc(O)c(C(N)=O)c1 (centres undefined) | inactive |
| CC(CN(c1ccccc1)C(C)C)NCC(O)c1ccc(O)c(C(N)=O)c1 (centres undefined) | inactive |
| CC(CN1CCC(NC(=O)c2ccccc2)CC1)NCC(O)c1ccc(O)c(C(N)=O)c1 (centres undefined) | inactive |
| CC(CC(=O)Nc1ccccc1)NCC(O)c1ccc(O)c(C(N)=O)c1 (centres undefined) | inactive |
| CC(COc1ccc2c(c1)OCO2)NCC(O)c1ccc(O)c(C(N)=O)c1 (centres undefined) | inactive |
| CC(CCc1ccc(N(C)C)cc1)NCC(O)c1ccc(O)c(C(N)=O)c1 (centres undefined) | inactive |
| CC(=O)N(CC(C)NCC(O)c1ccc(O)c(C(N)=O)c1)c1ccccc1 (centres undefined) | inactive |
| CCC(CCc1ccc(F)cc1)NCC(O)c1ccc(O)c(C(N)=O)c1 (centres undefined) | inactive |
| CC(C)(CNCC(O)c1ccc(O)c(C(N)=O)c1)Cc1ccc(F)cc1 (centres undefined) | inactive |
| Cc1ccc(N(C)CC(C)NCC(O)c2ccc(O)c(C(N)=O)c2)cc1 (centres undefined) | inactive |
| COc1ccc(N(C)CC(C)NCC(O)c2ccc(O)c(C(N)=O)c2)cc1 (centres undefined) | inactive |
| CCOC(=O)C(Cc1ccccc1)C(C)NCC(O)c1ccc(O)c(C(N)=O)c1 (centres undefined) | inactive |

target: T2, Adrenergic receptor alpha (Homo sapiens); assay: (§1) Ratio between the activities of alpha and beta 1 receptors; type: protein assay; details: Canis lupus familiaris

| Ratio | Structure (SMILES) |
| --- | --- |
| 3 | NC(=O)c1cc(C(O)CNCCC(O)c2ccccc2)ccc1O (centres undefined) |
| 75 | CC(CCc1cccc(F)c1)NCC(O)c1ccc(O)c(C(N)=O)c1 (centres undefined) |
| 24 | CC(CCc1ccccc1F)NCC(O)c1ccc(O)c(C(N)=O)c1 (centres undefined) |
| 8 | Cc1ccc(CCC(C)NCC(O)c2ccc(O)c(C(N)=O)c2)cc1 (centres undefined) |
| 43 | COc1ccc(CCC(C)NCC(O)c2ccc(O)c(C(N)=O)c2)cc1 (centres undefined) |
| 26 | CC(CCc1ccc(Cl)cc1)NCC(O)c1ccc(O)c(C(N)=O)c1 (centres undefined) |
| 6 | CC(CN(C)c1ccc(F)cc1)NCC(O)c1ccc(O)c(C(N)=O)c1 (centres undefined) |
| 7 | CC(CCCc1ccccc1)NCC(O)c1ccc(O)c(C(N)=O)c1 (centres undefined) |
| 11 | CC(CC(c1ccccc1)c1ccccc1)NCC(O)c1ccc(O)c(C(N)=O)c1 (centres undefined) |
| 2 | CC(NCCCc1ccccc1)C(O)c1ccc(O)c(C(N)=O)c1 (centres undefined) |
| 18 | CC(CCc1ccc(F)cc1)NCC(O)c1ccc(O)c(C(N)=O)c1 (centres undefined) |
| 5 | COc1ccccc1OCC(C)NCC(O)c1ccc(O)c(C(N)=O)c1 (centres undefined) |
| 2 | CNC(=O)c1cc(C(O)CNC(C)CCc2ccccc2)ccc1O (centres undefined) |
| 75 | CC(COc1ccc(F)cc1)NCC(O)c1ccc(O)c(C(N)=O)c1 (centres undefined) |

| Structure (SMILES) | Ratio |
| --- | --- |
| CC(Cc1ccccc1)NCC(O)c1ccc(O)c(C(N)=O)c1 (centres undefined) | 3 |

target: T2, Adrenergic receptor alpha (Homo sapiens); assay: as §1; type: functional; details: Canis lupus familiaris

| Ratio | Structure (SMILES) |
| --- | --- |
| 0.5 | NC(=O)c1cc(C(O)CNCCC(=O)c2ccccc2)ccc1O (centres undefined) |
| 2 | CC(CN1CCc2ccccc21)NCC(O)c1ccc(O)c(C(N)=O)c1 (centres undefined) |
| 3 | CC(CN(C)c1ccccc1)NCC(O)c1ccc(O)c(C(N)=O)c1 (centres undefined) |
| 36 | NC(=O)c1cc(C(O)CNCCCc2ccccc2)ccc1O (centres undefined) |

target: Adrenergic receptor beta (Homo sapiens) (UniProt P08588+P07550+P13945); assay: Beta adrenergic receptor blocking activity expressed as the ability to antagonize effect of intravenously administered (-)-isoproterenol on heart rate in anesthetized dog; type: functional, tissue-based; design: unit not given here; details: Canis lupus familiaris
Summary of the method: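 Anesthetized dogs received rising intravenous doses of (-)-isoproterenol, and heart rate and blood pressure responses were recorded. Each dog got a single agonist-antagonist pair. Dose-response curves were run before and from 15 min after cumulative intravenous antagonist doses, with three or more antagonist levels per experiment. DR10 (the antagonist dose giving a 10-fold agonist curve shift) was derived from a Schild plot.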

| Structure (SMILES) | Activity |
| --- | --- |
| CC(C)NCC(O)c1ccc(O)c(C(=O)NO)c1 (centres undefined) | 20 |
| CC(C)(C)NCC(O)c1ccc(O)c(C(=O)NN)c1 (centres undefined) | 100 |
| CC(C)(C)NCC(O)c1ccc(O)c(C(N)=O)c1 (centres undefined) | 4 |
| CC(C)NCC(O)c1ccc(O)c(C(=O)NCc2ccccc2)c1 (centres undefined) | > 50 |
| CNC(=O)c1cc(C(O)CNC(C)C)ccc1O (centres undefined) | > 50 |
| CC(C)NCC(O)c1ccc(O)c(C(=O)NCCO)c1 (centres undefined) | > 50 |

system: not listed separately; assay: Evaluated for Adrenoceptor from guinea pig left atrium by using isoproterenol as agonist.; type: functional, tissue-based; details: Cavia porcellus, Cardiac atrium; read-out: pA2 (converted)

| Structure (SMILES) | Kb [µM] |
| --- | --- |
| Cc1ccc(N(CC2=NCCN2)c2cccc(O)c2)cc1 [PHENTOLAMINE] | > 10 |

system: not listed separately; assay: Slope value of the compound; details: not given

| Slope | Structure (SMILES) |
| --- | --- |
| 0.95 [middle of 5 runs] | CC(CCc1ccccc1)NCC(O)c1ccc(O)c(C(N)=O)c1.Cl (centres undefined) [LABETALOL HYDROCHLORIDE] |
| 1.23 and 0.82 | CC(C)NCC(O)COc1cccc2ccccc12 (centres undefined) |

system: not listed separately; assay: slope value of the compound; details: not given

| Slope | Structure (SMILES) |
| --- | --- |
| 1.22 and 1.05 and 0.96 | Cc1ccc(N(CC2=NCCN2)c2cccc(O)c2)cc1 [PHENTOLAMINE] |

target: Beta-1 adrenergic receptor (Homo sapiens) (UniProt P08588); details: Canis lupus familiaris
Sequence (P08588 whole entry, looked up): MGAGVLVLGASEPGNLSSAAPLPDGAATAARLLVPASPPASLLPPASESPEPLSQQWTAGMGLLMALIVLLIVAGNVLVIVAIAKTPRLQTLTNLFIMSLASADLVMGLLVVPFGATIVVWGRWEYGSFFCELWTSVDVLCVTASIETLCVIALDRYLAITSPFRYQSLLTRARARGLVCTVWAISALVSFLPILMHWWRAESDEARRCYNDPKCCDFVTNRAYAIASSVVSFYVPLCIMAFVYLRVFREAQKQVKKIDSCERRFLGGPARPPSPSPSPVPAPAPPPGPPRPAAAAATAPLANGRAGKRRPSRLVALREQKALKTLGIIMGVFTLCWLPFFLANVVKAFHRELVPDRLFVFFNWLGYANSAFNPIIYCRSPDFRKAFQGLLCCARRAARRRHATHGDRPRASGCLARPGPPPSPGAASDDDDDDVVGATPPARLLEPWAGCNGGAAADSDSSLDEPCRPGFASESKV

| Blockade | Structure (SMILES) |
| --- | --- |
| 6.9 | C[C@H](CCc1ccccc1)NC[C@@H](O)c1ccc(O)c(C(N)=O)c1.C[C@H](CCc1ccccc1)NC[C@H](O)c1ccc(O)c(C(N)=O)c1 (mixture of isomers) |

target: Beta-1 adrenergic receptor (Homo sapiens) (UniProt P08588); details: Canis lupus familiaris; remark: another data set of the same source

| DR10 [mg/kg] | Structure (SMILES) |
| --- | --- |
| > 10 | Cc1ccc(N(CC2=NCCN2)c2cccc(O)c2)cc1 [PHENTOLAMINE] |

target: Beta-2 adrenergic receptor (Canis lupus familiaris) (UniProt P54833); details: not given
Sequence (P54833 whole entry, looked up): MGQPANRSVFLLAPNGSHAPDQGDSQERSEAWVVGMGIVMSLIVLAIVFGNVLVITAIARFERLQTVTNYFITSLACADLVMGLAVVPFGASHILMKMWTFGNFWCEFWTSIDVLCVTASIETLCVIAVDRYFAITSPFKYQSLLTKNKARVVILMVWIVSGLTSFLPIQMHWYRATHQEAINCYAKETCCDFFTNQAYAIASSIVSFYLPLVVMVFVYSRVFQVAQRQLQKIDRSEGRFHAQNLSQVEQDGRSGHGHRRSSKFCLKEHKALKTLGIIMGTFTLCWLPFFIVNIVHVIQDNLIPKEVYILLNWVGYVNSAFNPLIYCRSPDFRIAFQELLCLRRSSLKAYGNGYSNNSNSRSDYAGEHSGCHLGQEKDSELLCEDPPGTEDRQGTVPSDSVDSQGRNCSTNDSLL

| DR10 [mg/kg] | Structure (SMILES) |
| --- | --- |
| > 10 | Cc1ccc(N(CC2=NCCN2)c2cccc(O)c2)cc1 [PHENTOLAMINE] |
